This is an account of results in ChEMBL document CHEMBL1126885, “Alkylpurines as immunopotentiating agents. Synthesis and antiviral activity of certain alkylguanines” (1993).

In test [1] the test system is Semliki Forest virus. Description: In vivo antiviral protection against lethal Forest virus (SFV) infection at dosage of 200 mg/kg tested in 12 mice. The class given is functional. An outline of the steps:
(§1)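 Female Swiss Webster mice, about 20 g, in groups of 12. Compound or placebo was dissolved in 2% aqueous sodium bicarbonate and given intraperitoneally 24 and 18 h before a lethal SFV challenge (10 LD50, pretitrated in mice). Treatment lasted 1 day. Survival was followed for 21 days, and survivor numbers were compared with placebo by two-tailed Fisher exact test.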

In test [2] the test system is Semliki Forest virus. Description: In vivo antiviral protection against lethal Forest virus (SFV) infection at dosage of 100 mg/kg tested in 12 mice. In kind it is functional. An outline of the steps: as §1

As for `CCCCn1cnc2c(O)nc(N)nc21`, the Activity in test [1] is reported as 10.

As to `CCn1cnc2c(O)nc(N)nc21`, the Activity in test [1] was found to be 1.

As for `Nc1nc(O)c2ncn(CCCCCCO)c2n1`, in test [2], the Activity stood at 2.

As for `CCCCCCCn1c(Br)nc2c(O)nc(N)nc21`, the Activity in test [1] is reported as 1.

For the molecule `CCCCCCCCn1c(Br)nc2c(O)nc(N)nc21`, in test [1], the Activity was found to be 3.

Molecule `C=CCn1c(=S)n(CCCCCC)c2nc(N)nc(O)c21` displayed an Activity in test [2] of 8.

For `Nc1nc(O)c2nc(Br)n(CCCCCCO)c2n1`, the Activity in test [2] stood at 2.

With `CCCCCCn1c(Cl)nc2c(O)nc(N)nc21`, in test [2], the Activity came to 7.

Take `CCCCCn1c(S)nc2c(O)nc(N)nc21`: in test [1], the Activity was determined as 8.

Turning to `CCCCCCCCn1cnc2c(O)nc(N)nc21`, the Activity in test [1] turned out to be 1.

With `CCCCCCn1c(O)nc2c(O)nc(N)nc21`, the Activity in test [2] was determined as 1.

`CCCCCCn1c(=O)n(C)c2c(O)nc(N)nc21` had an Activity in test [1] of 11.

For the molecule `CCCCCCn1c(CC)nc2c(O)nc(N)nc21`, in test [2], the Activity is on record as 3.

On to `CCCCn1c(Br)nc2c(O)nc(N)nc21`, for which, in test [1], the Activity was 6.

The molecule `CCCCCCn1c(S)nc2c(O)nc(N)nc21` showed an Activity in test [1] of 1.

Molecule `CCCn1cnc2c(O)nc(N)nc21` registered an Activity in test [1] of 2.

Take `CCCCCCn1c(Br)nc2c(O)nc(N)nc21`: the Activity in test [1] is 4.

The molecule `CCCCCCn1c(C)nc2c(O)nc(N)nc21` had an Activity in test [2] of 0.

`CCCCCCn1c(S)nc2c(S)nc(N)nc21` had an Activity in test [2] of 0.

On to `CCCCCn1cnc2c(O)nc(N)nc21`, for which the Activity in test [1] was 8.

Take `CCCCCn1c(Br)nc2c(O)nc(N)nc21`: in test [1], the Activity is 8.

In test [1], `Nc1nc(O)c2ncn(C3CCCCC3)c2n1` displayed an Activity of 0.

`C=CCSc1nc2c(O)nc(N)nc2n1CCCCCC` came in with an Activity in test [2] of 6.

In turn, `N#CCCCCCn1cnc2c(O)nc(N)nc21` had an Activity in test [2] of 5.

`CCCCCCn1cnc2c(O)nc(N)nc21` yielded an Activity in test [1] of 12.

For the molecule `Nc1nc(O)c2ncn(C3CCCC3)c2n1`, the Activity in test [1] is recorded as 0.

`C[C@]1(CO)OC(n2c(=O)sc3c(O)nc(N)nc32)[C@H](O)[C@@H]1O` (some centres not stated) registered an Activity in test [2] of 11.
